CHOP inh – blocks CHOP induction under ER stress; CHO-K1 CHOP-promoter luciferase, tunicamycin-induced, 15-18 h; inhibition, % at 10 µM; hit rate 3.8% among 220,000; AID 2732;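 active = compounds that reduced the stress-induced luciferase reporter signal by more than about 70% of percent inhibition, limit read from the data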
H9c2 protect – modulators protecting cardiomyocytes from myocardial damage; H9c2 cardiomyocytes, H2O2 injury protection, ATPLite, 2 h; protection from H2O2 cell death, % at 20 µM; hit rate 0.63% among 360,000;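 active = compounds giving at least 50% protection of heart cells from peroxide-induced death in the single-dose screen, raw or plate-pattern-corrected value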
XBP1 UPR activ – activators of adaptive arm of unfolded protein response (XBP1); AID 463104; CHO-XBP1 luciferase reporter, IRE1-XBP1 UPR activation, luminescence; percent of tunicamycin response, DMSO as zero; hit rate 0.33% among 330,000; activation, % at 20 µM;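 active = versus positive control, 20 µM dose yields 30% or more activation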
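assay system = CHO-XBP1 luciferase reporter cells | amount = 1000 cells/well | buffer or medium = F12 plus 10% FBS | compound dosing = single point, 20 µM final compound, 1% DMSO | incubation = 16-18 h cell attachment at 37 °C, then 6 h compound exposure | detection = Steady-Glo luminescence read | controls = tunicamycin 10 µg/mL and vehicle-only wells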
UPR CHOP act – apoptotic UPR (CHOP) activation | hit rate 0.34% among 330,000 | activation, % at 10 µM | CHO-CHOP luciferase reporter, luminescence; percent of tunicamycin response over DMSO baseline;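 active = at 10 µM dose, activation of 40% or more, normalized to positive control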
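Test system: CHO CHOP reporter cells. Input: 500 CHO-CHOP cells per well. Medium: F12 with 10% FBS. Technique: luciferase luminescence. Measure: percent activation relative to tunicamycin control. Dosing: 10 µM compound, 0.5% DMSO. Timing: 16-18 h cell attachment, then 6 h compound exposure, 37 °C.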
iPSC survival up – hiPSC single-cell survival enhancement; ATPlite luminescence; 100% = ROCK inhibitor wells, 0% = DMSO; survival enhancement, % at 20 µM; hit rate 0.044% among 360,000; AID 602274; in the data active = survival enhancement above about 18%;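 also: cells exposed to compounds for 16 hours before the ATP read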
Numbers stand for hits; n = inactive; x = no result given. Shown is part of a subset that was picked to be rich in hits.

SMILES | CHOP inh | H9c2 protect | XBP1 UPR activ | UPR CHOP act | iPSC survival up
Cc1ccc(-c2nc(N/N=C/c3ccncc3)c3ccccc3n2)cc1 | 81.5 | n | n | n | n
O=C(Nc1cc(C(F)(F)F)ccc1N1CCCCC1)C1=COCCO1 | x | n | x | x | n
Cc1cc(C)c(S(=O)(=O)c2ccccc2C)c(OCC(C)(C)C)n1 | 75 | n | n | n | n
CCC(C)C(Nc1ccc(C(=O)OC)cc1[N+](=O)[O-])C(=O)OC (stereo not given) | 89.2 | n | n | n | n
NS(=O)(=O)c1cccc(NC(=O)COC(=O)c2ccc(S(=O)(=O)N3CCOCC3)cc2)c1 | x | n | x | x | n
COC(=O)c1sccc1NC(=O)C1CC2CCC1C2 (stereo not given) | 94 | n | n | n | n
COc1cccc(CNC(=O)c2ccc(S(=O)(=O)N3CCCCC3)cc2)c1 | x | n | x | x | n
CC(=O)N1C[C@H]2CON(C)[C@H]2C[C@H]1c1ccc(-c2cccnc2)cc1 | x | n | x | x | n
CC1CCN(S(=O)(=O)c2cccc(C(=O)NCc3cccs3)c2)CC1 | 73 | n | n | n | n
O=C(O)COn1c(-c2ccc(Cl)cc2)nc2ccc(Cl)cc21 | n | n | n | n | n
COc1ccc(CNC(=O)C(c2ccncc2)N(C(=O)Cc2cccs2)c2ccccc2)cc1 (stereo not given) | n | n | x | x | n
Cc1ccccc1NC(=O)c1cc(C(=O)c2cc(Cl)ccc2O)cn(-c2ccccc2C)c1=O | 70 | n | n | n | n
O=C(CCC1CCCC1)N1CCN(C(=O)COc2ccccc2)CC1 | 75 | n | n | n | n
CC(C)CCNC(=O)CCC(=O)NNc1nc2ccccc2c2nc(-c3ccccc3)nn12 | 79 | n | n | n | n
COc1ccc(CC2S/C(=N/N=C/c3ccccc3O)NC2=O)cc1 (stereo not given) | 70 | n | n | n | n
COC(=O)c1ccc2cc(C)cc(C)c2n1 | x | n | x | x | n
O=C(CSc1ncccn1)NC1CCCC1 | x | n | x | x | n
Cc1ccccc1N1CCN(C2CCCN(C(=O)CSc3ccccn3)C2)CC1 (stereo not given) | x | n | x | x | n
COC(=O)[C@@H](N)Cc1ccc(O)c(O)c1 | n | 58.5 | n | n | n
Cc1ccc(N2CCN(c3ccc(C)cc3)C2c2ccncc2)cc1 | 77.0 | n | n | n | n
CCCCN1C(=O)C(CC(=O)NCc2cccc3ccccc23)CC(C(=O)N2CCOCC2)=C1C (stereo not given) | x | n | x | x | n
O=C1CC=Nc2ccc([N+](=O)[O-])cc21 | x | n | x | x | n
COc1ccc(-c2ccnc(-c3ccc(O)cc3)n2)cc1 | n | n | n | n | n
CC(=O)c1sc(NC(=O)c2ccccc2F)nc1-c1ccccc1 | n | n | n | n | n
Cn1cc(SCC(=O)Nc2nc3ccccc3s2)c2ccccc21 | 71 | n | n | n | n
SMILES | CHOP inh | H9c2 protect | XBP1 UPR activ | UPR CHOP act | iPSC survival up
O=C1c2ccccc2C(=O)c2c1cccc2N(CCO)CCO | x | n | n | n | n
COc1cccc(NC(=O)C2(C)CCN2C(=O)C2CCCCC2)c1 (stereo not given) | x | n | x | x | n
COc1cccc(/C=N/Nc2nn3cnnc3c3ccccc23)c1O | n | 50 | n | n | n
Cc1ccccc1C(=O)Oc1ccc(Sc2ccc(O)cc2)cc1 | 95.7 | x | n | n | x
C[C@@H]1CN([C@H](C)CO)C(=O)c2cc(Br)cnc2O[C@@H]1CN(C)C(=O)C1CCOCC1 | x | n | x | x | n
Cc1nc2ccccc2c(=O)n1/N=C/c1c(O)ccc2ccccc12 | n | 74 | n | n | n
CCOC(=O)[C@H]1[C@H]2COc3ccc(Br)cc3[C@@H]2N2C(=O)c3cc(OC)c(OC)cc3NC(=O)[C@@]12C | x | 50.5 | n | n | n
COc1ccc(Nc2ncnc3sccc23)cc1OC | x | n | n | n | n
O=c1c2ccccc2nc(/C=C/c2cc(Br)ccc2O)n1CCCO | x | 50.0 | n | n | n
Cc1cccc(C)c1N(CC(O)Cn1c2ccccc2c2ccccc21)S(C)(=O)=O (stereo not given) | n | n | n | n | n
COc1ccc([N+](=O)[O-])cc1NC(=O)C(C)OC(=O)Cn1[nH]c(=O)c2ccccc2c1=O (stereo not given) | x | 58 | n | n | n
CC(=NCCc1c(C)[nH]c2ccc(OC(F)(F)F)cc12)C1=C(O)CC(c2ccccc2)CC1=O (stereo not given) | 72.3 | n | n | n | n
COc1ccc2ccccc2c1C=NN1CCCCC1 | x | n | x | x | n
O=C(c1cc(-c2ccco2)nn1-c1cccc(Cl)c1)N1CCCCC1 | 71 | n | n | n | n

Source: PubChem
